RGS4 inh = human RGS4 inhibition. 310,000 tested, 0.45% active. AID 463165. B-score at 10 µM. HEK293 M3R/RGS4 inducible, Fluo-4 calcium flux; hits give high values; triggered by carbachol at its EC20;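 active = B-score, a plate-corrected calcium signal, over three deviations above library mean, with baseline fluorescence within five deviations of library mean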;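 also: RGS4 expression induced by doxycycline in cells with stable M3 receptor; B-score is computed from the integrated fluorescence ratio over baseline after carbachol; higher B-score means a larger calcium signal and so more RGS4 inhibition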
Target sequence (P49798 whole entry, looked up): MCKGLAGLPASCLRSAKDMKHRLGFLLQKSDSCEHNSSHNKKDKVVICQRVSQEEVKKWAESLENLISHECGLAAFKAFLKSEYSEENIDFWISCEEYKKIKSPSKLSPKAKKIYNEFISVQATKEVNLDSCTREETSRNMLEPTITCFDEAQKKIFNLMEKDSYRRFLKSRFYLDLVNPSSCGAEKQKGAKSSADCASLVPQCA
MrgX1 ag = human MrgX1 receptor agonism, primary screen. 310,000 tested, 0.44% active. MrgX1-HEK293 cells, Fluo-4 calcium fluorescence, agonist mode; hits give high values. AID 588627. B-score at 10 µM. Q96LB2;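 active = calcium response B-score plate-corrected fluorescence ratio at least 3 library SD, with starting fluorescence B-score inside 5 SD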
Target sequence (Q96LB2 whole entry, looked up): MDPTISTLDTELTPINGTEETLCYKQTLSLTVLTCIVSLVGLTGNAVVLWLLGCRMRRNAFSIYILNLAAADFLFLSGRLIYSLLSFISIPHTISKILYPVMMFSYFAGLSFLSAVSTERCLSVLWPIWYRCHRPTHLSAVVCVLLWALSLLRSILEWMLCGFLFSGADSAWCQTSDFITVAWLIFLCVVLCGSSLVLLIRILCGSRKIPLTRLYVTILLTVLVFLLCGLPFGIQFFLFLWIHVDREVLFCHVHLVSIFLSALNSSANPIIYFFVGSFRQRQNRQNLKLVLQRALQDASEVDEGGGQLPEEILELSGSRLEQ
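Material: HEK293 cells stably expressing human MrgX1 receptor | Quantity: 15,000 cells per well | Times: Cells plated overnight, dye loaded 0.5 h 37 °C, 0.5 h room temperature | Measured by: Kinetic Fluo-4 NW fluorescence of intracellular calcium | Control set: Positive and negative controls per plate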
KCC2 mod = modulators of human KCC2 chloride dependent transport | AID 1456 | KCC2 cells, thallium flux FluoZin-2 fluorescence | B-score of Tl+ flux slope (higher = more flux/activation; lower = inhibition) at 10 µM | 190,000 tested, 2.2% active | Q9H2X9;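 active = thallium flux slope and its plate-corrected score both differing from the plate sample mean at a set confidence after two filtering rounds, in either direction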;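 also: slope of fluorescence scaled to starting intensity during 10 to 20 s after thallium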
RGS4 pot = RGS4 potentiation or activation. AID 463111. HEK293 M3R/inducible RGS4, carbachol calcium flux Fluo4; hits give low values. 310,000 tested, 0.92% active. B-score at 10 µM;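 active = B-score of the integrated calcium signal more than 4 SD below the library mean, with starting fluorescence not abnormally high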;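 also: negative B-score means reduced calcium response which marks RGS4 activation or potentiation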
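Assay system: HEK293 FlpIn-TREx cells, stable M3R, doxycycline-inducible RGS4 / Probe or stimulus: carbachol, ECmax concentration / Times: overnight RGS4 induction, 30 min dye load 37 °C, 20 min compound RT / Signal: kinetic calcium fluorescence imaging with Fluo4-AM dye, 2 µM / Measure: Agonist-evoked peak-minus-minimum fluorescence over baseline, integrated ratio, B score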
MrgX1 PAM = allosterically activates human MrgX1 receptor signaling. Q96LB2. MrgX1-HEK293, Fluo-4 calcium flux, FDSS; hits give high values. B-score at 10 µM. 310,000 tested, 0.63% active;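 active = plate-corrected calcium response at least 3 library SD above typical, normal starting fluorescence, not activating the receptor alone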;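 also: compound read alongside a low EC10 to EC30 dose of BAM8-22 agonist; peak minus trough fluorescence over baseline measured at the second addition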
MrgX1 antagonist = antagonists of human MrgX1 receptor | Q96LB2 | MRGX1-HEK293 calcium flux, Fluo-4, BAM8-22 antagonism; hits give low values | B-score at 10 µM | 310,000 tested, 1.3% active;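 active = calcium-response B-score plate-corrected more than 3 library SD below zero, starting fluorescence within 5 deviations, no agonist response on first addition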;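 also: peak minus trough fluorescence over baseline after final BAM8-22 challenge near maximal dose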
KCC2 sec1 = confirmation of human KCC2 transport modulators. AID 1713. 3,700 tested, 15% active. normalised thallium flux (F/F0 slope) at 10 µM. HEK293-KCC2, thallium flux, FluoZin2 fluorescence; hits give high values. shares compounds with KCC2 mod;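 active = thallium flux slope above the same plate's solvent-only control mean plus 3 SD; inconclusive = the two replicate wells disagree; inactive = no significant difference from solvent-only control wells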
KCC2 bumet counter = thallium flux despite bumetanide block in KCC2 cells, secondary assay 3. shares compounds with KCC2 mod. HEK293-KCC2 + bumetanide/ouabain, thallium flux FluoZin2; hits give high values. normalized thallium flux at 10 µM. 3,700 tested, 49% active. AID 1714;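 active = thallium entry rate above the same plate's blocked-transporter control wells by more than 3 SD; inconclusive = the two repeat wells disagree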;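 also: raw slope of fluorescence over initial fluorescence between 10 and 20 s after thallium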
KCC2 sec2 = KCC2 (human) modulation, second secondary assay; 3,700 tested, 23% active; AID 1715; normalized thallium flux at 10 µM; HEK293-KCC2, thallium flux FluoZin2 fluorescence; actives lie on both sides; F/F0 rise rate, 10–20 s post-thallium; shares compounds with KCC2 mod;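 active = thallium flux slope more than 3 SD above or below the plate's solvent-only control mean, mostly below; inconclusive = the two repeat wells disagreed; inactive = no significant shift from solvent-only controls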;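 also: raw slope with 0.1% DMSO as baseline and bumetanide as block control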
HEK293 Tl flux = counter-screen for KCC2 modulators: effect in parental HEK293 cells; shares compounds with KCC2 mod; AID 1716; thallium flux rate (normalised fluorescence) at 10 µM; thallium flux FluoZin2, ouabain; baseline-ratio fluorescence slope, 10–20 s after thallium; 3,700 tested, 46% active;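 active = thallium flux rate significantly above the same plate's solvent-only control wells, beyond their mean plus 3 SD; inconclusive = the two replicate wells gave conflicting results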
KCC2 retest ouab = modulates human KCC2 on retest with ouabain. HEK293-KCC2, thallium flux FluoZin2 fluorescence; bidirectional: low = inhibitor, high = activator. raw Tl+ flux slope (below DMSO = inhibition, above = activation) at 10 µM. shares compounds with KCC2 mod. 3,700 tested, 48% active;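 active = thallium flux slope beyond 3 SD from same-plate DMSO control mean in most replicates, usually higher, sometimes lower; inconclusive = repeat tests gave conflicting results; inactive = no significant difference from controls in most replicates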;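 also: slope of initial-normalized fluorescence between seconds 10 and 20 after thallium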
HEK counter2 = parental HEK flux effect, counter-screen 2; shares compounds with KCC2 mod; HEK293 parental, thallium flux FluoZin-2 fluorescence slope; thallium flux slope at 10 µM; 3,700 tested, 33% active; AID 1718;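 active = thallium flux slope above the same plate's solvent-control mean plus 3 SD in both duplicate wells; inconclusive = duplicate wells that disagreed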;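 also: run without ouabain in cells lacking the KCC2 cotransporter; slope of fluorescence scaled to its starting value between 10 and 20 s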
Active calls of the source: *; i = inactive; ? = inconclusive; nt = no result shown. The list is not random: actives were taken first. Their share in the collection is about 4.7%.

SMILES	RGS4 inh	MrgX1 ag	KCC2 mod	RGS4 pot	MrgX1 PAM	MrgX1 antagonist	KCC2 sec1	KCC2 bumet counter	KCC2 sec2	HEK293 Tl flux	KCC2 retest ouab	HEK counter2
CC(/C=C/c1ccccc1F)=N\NC(=O)c1cccc(F)c1	i	i	nt	i	i	i	0.0058	0.046*	0.042*	0.026*	0.041*	0.028*
O=C(Oc1c(-c2ccccc2)oc2ccccc2c1=O)c1ccccc1	i	i	nt	i	i	i	0.014*	0.068*	0.036	?	0.055*	?
O=C(Nc1nnc(COc2ccccc2F)s1)Nc1ccccc1F	i	i	2.6*	i	i	i	0.0086	0.0054	0.032	0.0078	0.022	0.01
CC1Cc2cc(/C=C3/SC(=S)NC3=O)ccc2O1 (configuration not stated)	i	i	81*	i	i	i	?	0.12*	0.05*	0.065*	0.087*	0.051*
COc1cccc(NC(=O)c2ccccc2Br)c1	i	i	nt	i	i	i	nt	nt	nt	nt	nt	nt
S=c1nc(SCc2ccccc2)[nH]c2ccccc12	i	i	120*	i	i	i	0.019*	0.098*	0.1*	0.11*	0.095*	0.1*
Cn1cnnc1SCC(=O)Nc1ccc(S(N)(=O)=O)cc1	i	i	nt	i	i	i	nt	nt	nt	nt	nt	nt
Cc1nc(C(=O)NNC(=O)c2ccc(Cl)cc2)cs1	i	i	9.9*	i	i	i	?	0.025*	0.035	0.012*	0.029	?
N#Cc1ccc(C23CC4(C2)[C@H](CN(Cc2ccc(-c5ccccc5)cc2)[C@@H]4c2ccccc2)C3c2ccccc2)cc1 (some centres not stated)	i	i	3.7*	i	i	i	0.015	0.0049	0.026	0.0075	0.016	0.01
CC(C)(C)NC(=O)COC(=O)c1ccc2c(c1)C(=O)N(Cc1ccco1)C2=O	i	i	nt	i	i	i	nt	nt	nt	nt	nt	nt
CCOc1ccc2nc(N3C(=O)CNC3=S)sc2c1	i	i	10*	i	i	i	0.014*	0.031*	0.031	0.014*	0.026*	0.012*
Cc1ccccc1Nc1nnc(SCC2CCCCO2)s1 (configuration not stated)	i	i	-2.4	i	i	i	nt	nt	nt	nt	nt	nt
S=C(N/N=C/c1ccc2ncccc2c1)Nc1ccccc1	i	i	6.5*	i	i	i	0.017	0.021*	0.029	0.011*	0.019	0.014*
O=C(Nn1c(O)c(C=C2N=c3ccccc3=N2)sc1=S)c1ccccc1	i	i	-3.5*	i	i	i	0.0069	0.0045	0.022*	0.0075	0.013*	0.01
CN(CC(=O)Nc1cccc(F)c1)C(=O)CCc1nc2sc3c(c2c(=O)[nH]1)CCCC3	i	i	nt	i	i	i	nt	nt	nt	nt	nt	nt
COC(CNC(=O)c1ccc(CS(=O)(=O)c2c(Cl)cccc2Cl)o1)OC	i	i	nt	i	i	i	nt	nt	nt	nt	nt	nt
CC1(CCc2ccccc2)NC(=O)N(Cc2nnc(-c3ccccc3Br)o2)C1=O (configuration not stated)	i	i	nt	i	i	i	0.0071	0.0044	0.024*	0.0074	0.016*	0.01
Cc1cccc(NC(=S)N/N=C2/CCCCc3ccccc32)c1	i	i	7.9*	i	i	i	0.0086	0.036*	0.046*	0.042*	0.037*	0.024*
Cc1ccc(N2CC(C(=O)N3CCc4ccccc4C3)CC2=O)cc1 (configuration not stated)	i	i	nt	i	i	i	0.0069	0.0042	0.029	0.0071	0.017	0.0097
CCN(CC)CCC(=O)N1c2ccccc2Sc2ccc(Cl)cc21	i	i	nt	i	i	i	nt	nt	nt	nt	nt	nt
CCOc1ccccc1N1CN(C2CCCCC2)CNC1=S	i	i	0.95	i	i	i	nt	nt	nt	nt	nt	nt
CCC(CC)c1nn2c(N)c(/C=C3\C=Nc4ccccc43)c(=O)nc2s1	i	i	0.96	i	i	i	nt	nt	nt	nt	nt	nt
O=c1[nH]c(-c2ccccc2)nc(-c2ccccc2)c1Cl	i	i	nt	i	i	i	nt	nt	nt	nt	nt	nt
O=C(COC(=O)c1cccc([N+](=O)[O-])c1)c1ccc2c(c1)OCO2	i	i	nt	i	i	i	nt	nt	nt	nt	nt	nt
S=c1[nH]nc(-c2ccc(Cl)cc2)n1/N=C/c1ccco1	i	i	21*	i	i	i	0.007	0.029*	?	0.022*	0.033*	0.02*
Cc1[nH]c2ccccc2c1/C=C/c1nc2ccccc2c(=O)n1CCO	i	i	-4.2*	i	i	i	0.0061	0.0024*	0.03	0.0072	?	0.0098
O=C(NC(=S)NCc1ccccc1)c1ccc(Br)o1	i	i	nt	i	i	i	nt	nt	nt	nt	nt	nt
CCc1ccc(-c2nc(CS(=O)CC(=O)NCc3ccco3)c(C)o2)cc1 (configuration not stated)	i	i	nt	i	i	i	nt	nt	nt	nt	nt	nt
CCOC(=O)c1cc2c(ccn2-c2ccc(F)cc2)n1CC(=O)N(CC)CC	i	i	-5.5*	i	i	i	0.015	0.0036	0.023*	?	0.012*	0.009
CC(C)(C)C1CCc2onc(C(=O)Nc3cccnc3)c2C1 (configuration not stated)	i	i	6.5*	i	i	i	0.0068	0.0045	0.03	0.0081	0.019	0.011

Screens (PubChem BioAssay)
